From ChEMBL document CHEMBL1142138, “Development of a novel dicistronic reporter-selectable hepatitis C virus replicon suitable for high-throughput inhibitor screening” (Antimicrob Agents Chemother, 2007)

Assays:
Hepatitis C virus [1] = assay: Antiviral activity against HCV 1b con1 in dual-reporter HCV replicon Huh7 cells by measuring hRLuc reporter activity after 72 hrs; format: functional, organism-based, Hepacivirus hominis; details: genotype 1b con1, Huh-7, 72 h
In short: (§1)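 Replicon cells seeded at 2 x 10^4/well in DMEM without selection antibiotics. Eight threefold serial compound dilutions added, final 320 to 0.1 µM (IFN 10 to 0.003 IU/ml). After 3 days at 37°C, medium removed and hRLuc activity read with a dual-luciferase reporter kit. Percent inhibition was taken relative to compound-free control and EC50 derived.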

[2] = Selectivity index, CC50 for dual-reporter HCV replicon Huh7 cells to EC50 against HCV 1 in dual-reporter HCV replicon Huh7 cells; format: functional, Huh-7
In short: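 Dual-reporter replicon cells: hRLuc from the replicon, FLuc in the nucleus. Seeded at 2 x 10^4/well without selection antibiotics, then eight threefold compound dilutions (final 320 to 0.1 µM). After 3 days, XTT/PMS for 4 h read at 450/650 nm, then FLuc and hRLuc luminescence. Percent inhibition calculated from the luciferase and XTT signals. Index = CC50/EC50.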

[3] = target: RNA-directed RNA polymerase (Hepacivirus hominis, UniProt O39930); assay: Inhibition of recombinant HCV 1b BK NS5B polymerase by primer/template-directed transcription assay; design: species or system Hepatitis C virus subtype 1b
In short: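 Recombinant genotype 1b (strain BK) NS5B with biotin-dG12 primer (5 pmol) and poly(rC)300 template (0.5 pmol). Enzyme-started, 30 min at 30°C, EDTA stop, DEAE filter capture, scintillation counting. Final DMSO 1%. IC50 fitted from triplicate cpm.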

[4] = Cytotoxicity against dual-reporter HCV replicon Huh7 cells by measuring XTT end points after 72 hrs; format: cell-based, Huh-7; details: human
In short: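 Cells were seeded at 2 x 10^4/well without selection antibiotics and exposed to eight threefold dilutions, final 320 to 0.1 µM, for 3 days. XTT (final 200 µg/ml) and phenazine methosulfate (final 1 mM) were then added. After 4 h, formazan was read at 450 nm against a 650 nm reference, and percent inhibition calculated versus control.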

Hepatitis C virus [5] = assay: Antiviral activity against HCV 1b con1 in HCV 1b in dicistronic reporter selectable HCV replicon Huh7 cells by measuring hRLuc reporter activity after 72 hrs; format: functional, organism-based, Hepacivirus hominis; details: genotype 1b con1, Huh-7, 72 h; in short: as §1
Hepatitis C virus [6] = assay: Antiviral activity against HCV 1b con1 in dicistronic reporter selectable HCV replicon Huh7 cells assessed as inhibition of HCV RNA after 72 hrs by RT-PCR; format: functional, organism-based, Hepacivirus hominis; details: genotype 1b con1, Huh-7, 72 h
In short: (§2)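 Cells were then PBS-washed and total RNA extracted. HCV RNA and GAPDH mRNA were quantified by TaqMan RT-PCR against standard curves, and HCV was normalized to GAPDH at each concentration. Percent inhibition was computed versus DMSO-treated wells, giving EC50. Reactions were also run without reverse transcriptase.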

Hepatitis C virus [7] = assay: Antiviral activity against HCV 1b con1 in dual-reporter HCV replicon Huh7 cells assessed as inhibition of HCV RNA after 72 hrs by RT-PCR; format: functional, organism-based, Hepacivirus hominis; details: genotype 1b con1, Huh-7, 72 h; in short: as §2
[8] = Cytotoxicity against dual-reporter HCV replicon Huh7 cells by measuring FLuc reporter activity after 72 hrs; format: cell-based, Huh-7; details: human
In short: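 DDR cells carry a nuclear FLuc reporter. They were seeded at 2 x 10^4/well without selection antibiotics and given eight threefold compound dilutions, final 320 to 0.1 µM. After 3 days, medium was removed and FLuc read with a dual-luciferase kit. Percent inhibition was calculated versus compound-free control.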

Chain of RNA-directed RNA polymerase (O39930 whole entry): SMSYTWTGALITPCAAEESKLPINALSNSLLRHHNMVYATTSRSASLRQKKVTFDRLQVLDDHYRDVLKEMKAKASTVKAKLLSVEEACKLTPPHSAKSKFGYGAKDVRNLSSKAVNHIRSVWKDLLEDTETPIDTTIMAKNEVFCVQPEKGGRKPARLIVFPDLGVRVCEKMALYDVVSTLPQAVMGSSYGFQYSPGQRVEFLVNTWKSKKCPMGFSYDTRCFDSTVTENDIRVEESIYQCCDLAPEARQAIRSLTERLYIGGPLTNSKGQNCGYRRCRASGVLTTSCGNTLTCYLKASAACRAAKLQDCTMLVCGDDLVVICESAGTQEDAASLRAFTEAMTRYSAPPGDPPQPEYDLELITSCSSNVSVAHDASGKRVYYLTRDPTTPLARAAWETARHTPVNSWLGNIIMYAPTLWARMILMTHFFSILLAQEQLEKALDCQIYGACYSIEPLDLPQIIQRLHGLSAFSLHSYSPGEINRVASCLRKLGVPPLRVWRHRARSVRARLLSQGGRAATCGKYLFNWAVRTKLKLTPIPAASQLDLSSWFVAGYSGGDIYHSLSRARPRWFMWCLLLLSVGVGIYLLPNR

Row | Structure (SMILES) | EC50 (Hepatitis C virus [1]) [µM] | Selectivity index [2] | IC50 [3] [µM] | CC50 at 72 h [4] [µM] | EC50 (Hepatitis C virus [5]) [µM] | EC50 (Hepatitis C virus [6]) [µM] | EC50 (Hepatitis C virus [7]) [µM] | CC50 at 72 h [8] [µM]
1 | COc1cc(OC)c(CCC2(C3CCCC3)CC(O)=C(Sc3nc4nc(C)cc(C)n4n3)C(=O)O2)cc1Cl (stereo unspecified) | 1.7 | >188.2 | 0.014 | > 320 | 3.3 | 2.4 | 3.2 | > 320
2 | Cc1cc(SC2=C(O)OC(CCc3ccc(O)cc3)(C3CCCC3)CC2=O)c(C(C)(C)C)cc1N (stereo unspecified) | 115 | 0.9 |  | 242 |  |  |  | 116
3 | OC[C@H]1O[C@@H](n2cnc3cc(Cl)c(Cl)cc32)[C@H](O)[C@@H]1O [DICHLORORIBOBENZIMIDAZOLE] | 34.1 | 0.7 |  | 40.4 |  |  |  | 60.7
